SMILES strings stand for the structures. Calls of active or inactive are those of the source. No cut-off for these calls is given here. Some results are limits rather than exact numbers.

The test system of one assay is Staphylococcus aureus. In words: Antibacterial activity against Staphylococcus aureus after 24 hrs by serial dilution method. It counts as functional.
The subject of the next assay is Bacillus subtilis. Put plainly: Antibacterial activity against Bacillus subtilis after 24 hrs by serial dilution method. It is filed as functional.
Another assay concerns Escherichia coli. In words: Antibacterial activity against Escherichia coli after 24 hrs by serial dilution method. It counts as functional.
The subject of a further assay is Candida albicans. In words: Antifungal activity against Candida albicans after 48 hrs by serial dilution method. It counts as functional. The procedure, abridged: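 Serial compound dilutions in Sabouraud dextrose broth (tube dilution), incubated 37 °C for 48 h. MIC was read as the lowest concentration with no growth.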
A further assay has as its system Aspergillus niger. Put plainly: Antifungal activity against Aspergillus niger after 7 days by serial dilution method. It counts as functional.
For another assay, the system named is Feline coronavirus. Put plainly: Antiviral activity against Feline caronavirus infected in […] cells assessed as inhibition of virus-induced cytopathic effect after 3 days by MTS assay. It counts as functional, organism-based. A digest of the protocol:
(§1)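 Confluent cell monolayers were infected with 100 CCID50 of virus and allowed 2 h adsorption at 37 °C. Virus was then removed and serial compound dilutions were added. Cultures were incubated at 37 °C for 3 days, until CPE was complete in the untreated virus control. EC50 was the concentration giving 50% inhibition of virus-induced CPE, by visual score or by MTS formazan cell viability.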
On the technique in general: Cytopathic effects are the visible damage that an infection or toxin causes in cultured cells.

The test system of another assay is Felid alphaherpesvirus 1. In words: Antiviral activity against Feline herpesvirus 1 infected in […] cells assessed as inhibition of virus-induced cytopathic effect after 3 days by MTS assay. It counts as functional, organism-based. A digest of the protocol:
as §1

The test system of assay [1] is Human alphaherpesvirus 1. Put plainly: Antiviral activity against Herpes simplex virus 1 KOS infected in human HEL cells assessed as inhibition of virus-induced cytopathic effect after 3 days by MTS assay. It is filed as functional, organism-based. A digest of the protocol:
as §1

Another assay concerns Human alphaherpesvirus 2. Put plainly: Antiviral activity against Herpes simplex virus 2 G infected in human HEL cells assessed as inhibition of virus-induced cytopathic effect after 3 days by MTS assay. It counts as functional, organism-based. To be noted: strain G. A digest of the protocol:
as §1

For the next assay, the system named is Vaccinia virus. Put plainly: Antiviral activity against Vaccinia virus infected in human HEL cells assessed as inhibition of virus-induced cytopathic effect after 3 days by MTS assay. It is filed as functional, organism-based. To be noted: Orthopoxvirus vaccinia. The procedure, abridged:
as §1

Assay [2] concerns Human alphaherpesvirus 1. Put plainly: Antiviral activity against acyclovir-resistant […] kinase-deficient HSV1 KOS infected in human HEL cells assessed as inhibition of virus-induced cytopathic effect after 3 days by MTS assay. It counts as functional, organism-based. A digest of the protocol: as §1
Assay [3] relates to Vesicular stomatitis virus. In words: Antiviral activity against VSV infected in human HEL cells assessed as inhibition of virus-induced cytopathic effect after 3 days by MTS assay. It counts as functional, organism-based. The procedure, abridged:
as §1

The test system of assay [4] is Influenza A virus. In words: Antiviral activity against influenza A virus H1N1 infected in MDCK cells assessed as inhibition of virus-induced cytopathic effect after 3 days by MTS assay. It counts as functional, organism-based. A digest of the protocol: as §1
Assay [5] has as its system Influenza A virus. In words: Antiviral activity against influenza A virus H3N2 infected in MDCK cells assessed as inhibition of virus-induced cytopathic effect after 3 days by MTS assay. It is filed as functional, organism-based. The procedure, abridged:
as §1

Another assay concerns Influenza B virus. In words: Antiviral activity against influenza B virus infected in MDCK cells assessed as inhibition of virus-induced cytopathic effect after 3 days by MTS assay. It counts as functional, organism-based. A digest of the protocol: as §1
Another assay concerns Human respirovirus 3. In words: Antiviral activity against Parainfluenza 3 virus infected in african green monkey Vero cells assessed as inhibition of virus-induced cytopathic effect after 3 days by MTS assay. It is filed as functional, organism-based. The procedure, abridged: as §1
For assay [6], the system named is Mammalian orthoreovirus 1. Put plainly: Antiviral activity against Reovirus 1 infected in african green monkey Vero cells assessed as inhibition of virus-induced cytopathic effect after 3 days by MTS assay. It is filed as functional, organism-based. A digest of the protocol: as §1
Another assay has as its system Sindbis virus. Put plainly: Antiviral activity against Simbidis virus infected in african green monkey Vero cells assessed as inhibition of virus-induced cytopathic effect after 3 days by MTS assay. It counts as functional, organism-based. The procedure, abridged:
as §1

In a further assay the test system is Coxsackievirus B4. Put plainly: Antiviral activity against Coxsackie virus B4 infected in african green monkey Vero cells assessed as inhibition of virus-induced cytopathic effect after 3 days by MTS assay. It is filed as functional, organism-based. A digest of the protocol: as §1
A further assay deals with Punta Toro virus. In words: Antiviral activity against Punta toro virus infected in african green monkey Vero cells assessed as inhibition of virus-induced cytopathic effect after 3 days by MTS assay. It counts as functional, organism-based. The procedure, abridged:
as §1

In the case of `CCCCCCCCCCCCCC(=O)N/N=C/c1ccccc1Cl`, the results for the MBC in the assay on Staphylococcus aureus, against Bacillus subtilis and against Escherichia coli were above 0.137 uM/ml, above 0.137 uM/ml and 0.034 uM/ml, respectively. For the same compound, the MFC in the assay on Candida albicans and against Aspergillus niger was above 0.137 uM/ml each time. Besides, in the assay on Aspergillus niger, the “-logMIC” value was 1.12. Also, the inhibition result in the assay with Feline coronavirus, in the assay on Felid alphaherpesvirus 1, with Human alphaherpesvirus 1 [1], in the assay with Human alphaherpesvirus 2, in the assay on Vaccinia virus and with Human alphaherpesvirus 1 [2] was “inactive” each time. Further, the inhibition result (in assay [3]; in the assay with Influenza A virus [4]; in the assay on Influenza A virus [5]; in the assay with Influenza B virus; with Human respirovirus 3; in assay [6]) was “inactive” each time. For the same compound, the inhibition entry with Sindbis virus, in the assay on Coxsackievirus B4 and in the assay on Punta Toro virus was “inactive” throughout.

`CCCCCCCCCCCCCCCC(=O)N/N=C/c1ccccc1Cl`: the “-logMIC” value in the assay on Staphylococcus aureus was 1.5; with Bacillus subtilis it was 1.49; in the assay with Candida albicans, 2.1; in the assay on Aspergillus niger it was 1.27. The MBC against Staphylococcus aureus was above 0.127 uM/ml; in the assay with Bacillus subtilis, 0.031 uM/ml; in the assay on Escherichia coli, 0.031 uM/ml. Besides, the MFC against Candida albicans and against Aspergillus niger was above 0.127 uM/ml in each case. The inhibition entry in the assay with Feline coronavirus, in the assay on Felid alphaherpesvirus 1, in the assay on Human alphaherpesvirus 1 [1], with Human alphaherpesvirus 2, in the assay on Vaccinia virus and in the assay with Human alphaherpesvirus 1 [2] was “inactive” in each case. Also, the inhibition result (in assay [3]; in the assay with Influenza A virus [4]; with Influenza A virus [5]; in the assay on Influenza B virus; in the assay on Human respirovirus 3; in assay [6]) was “inactive” in each case. For the same compound, the inhibition result in the assay with Sindbis virus, with Coxsackievirus B4 and in the assay on Punta Toro virus was “inactive” each time.

`CCCCCCCCCCCCCC(=O)N/N=C/c1ccccc1`: the MBC in the assay on Staphylococcus aureus, with Bacillus subtilis and in the assay on Escherichia coli was above 0.152 uM/ml in each case. For the same compound, the MFC against Candida albicans and against Aspergillus niger was above 0.152 uM/ml each time. Moreover, the “-logMIC” value in the assay with Aspergillus niger is reported as 1.24. Moreover, the inhibition entry in the assay with Feline coronavirus, in the assay on Felid alphaherpesvirus 1, in the assay on Human alphaherpesvirus 1 [1], in the assay with Human alphaherpesvirus 2, in the assay on Vaccinia virus and in the assay on Human alphaherpesvirus 1 [2] was “inactive” throughout. Also, the inhibition result (in assay [3]; in the assay with Influenza A virus [4]; with Influenza A virus [5]; in the assay on Influenza B virus; with Human respirovirus 3; in assay [6]) was “inactive” in each case. In addition, the inhibition result in the assay with Sindbis virus, with Coxsackievirus B4 and in the assay with Punta Toro virus was “inactive” throughout.

With `Cc1ccc(C(=O)N/N=C/c2ccccc2)cc1`, the MBC against Staphylococcus aureus was above 0.21 uM/ml; in the assay on Bacillus subtilis it was 0.21 uM/ml; against Escherichia coli, 0.052 uM/ml. In addition, the MFC against Candida albicans and against Aspergillus niger was above 0.21 uM/ml each time. In addition, in the assay on Aspergillus niger, the “-logMIC” value is 1.88. Besides, the inhibition result in the assay on Feline coronavirus, in the assay on Felid alphaherpesvirus 1, in the assay with Human alphaherpesvirus 1 [1], in the assay on Human alphaherpesvirus 2, with Vaccinia virus and in the assay with Human alphaherpesvirus 1 [2] was “inactive” each time. Moreover, the inhibition result (in assay [3]; in the assay with Influenza A virus [4]; in the assay with Influenza A virus [5]; in the assay with Influenza B virus; in the assay on Human respirovirus 3; in [6]) was “inactive” throughout. The inhibition result in the assay with Sindbis virus, in the assay on Coxsackievirus B4 and in the assay with Punta Toro virus was “inactive” each time.

On to `Cc1ccc(C(=O)N/N=C/c2ccccc2Cl)cc1`, for which the MBC with Staphylococcus aureus was found to be 0.045 uM/ml; against Bacillus subtilis, 0.183 uM/ml; in the assay with Escherichia coli, 0.045 uM/ml. Further, the MFC is given as above 0.183 uM/ml in the assay on Candida albicans and 0.183 uM/ml against Aspergillus niger. In addition, the “-logMIC” value in the assay with Aspergillus niger turned out to be 1.61. For the same compound, the inhibition entry in the assay on Feline coronavirus, with Felid alphaherpesvirus 1, in the assay on Human alphaherpesvirus 1 [1], in the assay with Human alphaherpesvirus 2, in the assay on Vaccinia virus and in the assay with Human alphaherpesvirus 1 [2] was “inactive” in each case. The inhibition entry (in assay [3]; in the assay with Influenza A virus [4]; with Influenza A virus [5]; in the assay on Influenza B virus; with Human respirovirus 3; in assay [6]) was “inactive” each time. Moreover, the inhibition result in the assay on Sindbis virus, in the assay with Coxsackievirus B4 and in the assay on Punta Toro virus was “inactive” in each case.

Turning to `CCCCCCCCCCCC(=O)N/N=C/c1ccccc1`, the MBC against Staphylococcus aureus was above 0.166 uM/ml; against Bacillus subtilis it was above 0.166 uM/ml; in the assay with Escherichia coli, 0.041 uM/ml. The MFC against Candida albicans and in the assay with Aspergillus niger was above 0.166 uM/ml in each case. Moreover, the “-logMIC” value with Aspergillus niger was determined as 1.21. The inhibition result in the assay with Feline coronavirus, in the assay on Felid alphaherpesvirus 1, in the assay on Human alphaherpesvirus 1 [1], in the assay with Human alphaherpesvirus 2, in the assay with Vaccinia virus and in the assay on Human alphaherpesvirus 1 [2] was “inactive” in each case. Further, the inhibition entry (in assay [3]; in the assay with Influenza A virus [4]; with Influenza A virus [5]; with Influenza B virus; in the assay with Human respirovirus 3; in assay [6]) was “inactive” throughout. In addition, the inhibition entry in the assay with Sindbis virus, with Coxsackievirus B4 and in the assay with Punta Toro virus was “inactive” each time.

Turning to `CCCCCCCCCCCC(=O)N/N=C/c1ccccc1Cl`, the MBC is recorded as above 0.148 uM/ml in the assay on Staphylococcus aureus, 0.148 uM/ml in the assay with Bacillus subtilis and 0.009 uM/ml in the assay with Escherichia coli. Also, the figures for the “-logMIC” value with Escherichia coli and with Aspergillus niger were 1.8 and 1.43, respectively. The MFC against Candida albicans and in the assay with Aspergillus niger was above 0.148 uM/ml in each case. Besides, the inhibition result in the assay on Feline coronavirus, in the assay on Felid alphaherpesvirus 1, with Human alphaherpesvirus 1 [1], in the assay with Human alphaherpesvirus 2, with Vaccinia virus and in the assay on Human alphaherpesvirus 1 [2] was “inactive” throughout. Also, the inhibition result (in assay [3]; in the assay on Influenza A virus [4]; in the assay on Influenza A virus [5]; with Influenza B virus; in the assay on Human respirovirus 3; in assay [6]) was “inactive” throughout. The inhibition entry in the assay on Sindbis virus, with Coxsackievirus B4 and in the assay with Punta Toro virus was “inactive” in each case.
